Assay results: ChEMBL document CHEMBL1914324, “Discovery of novel spirocyclic inhibitors of fatty acid amide hydrolase (FAAH). Part 2. Discovery of 7-azaspiro[3.5]nonane urea PF-04862853, an orally efficacious inhibitor of fatty acid amide hydrolase (FAAH) for pain” (Bioorg Med Chem Lett, 2011)
The source made the active and inactive calls.

Tests used:
[1] = organism: Rattus norvegicus; assay: Antiinflammatory activity against rat CFA model assessed as minimum effective dose after 4 hrs; format: functional; settings: read-out: MED
Method in brief: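 CFA inflammatory pain model in rats given compound orally. Paw withdrawal threshold assessed with von Frey filaments 4 h post dose. N = 8 animals/group; significance versus vehicle by ANOVA/Dunnett's (p <0.05). Minimum efficacious dose defined as exposure giving >95% FAAH inhibition.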

[2] = system: Rattus norvegicus; assay: Volume of distribution at steady state in rat CFA model at 3 mg/kg, po; format: ADME, organism-based; design: dose 3 mg/kg, route oral; settings: in vivo
[3] = Oral bioavailability in rat CFA model at 3 mg/kg; format: ADME, organism-based; settings: in vivo
[4] = Volume of distribution at steady state in dog; format: ADME, organism-based, Canis lupus familiaris; settings: in vivo, read-out: Vdss
[5] = Clearance in rat CFA model at 3 mg/kg, po; format: ADME, organism-based; design: dose 3 mg/kg, route oral; settings: in vivo
Method in brief: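 Rats in the CFA model screened at a single oral dose of 3 mpk. Plasma compound concentrations determined, including at 24 h. Clearance estimated from the 3 h and 24 h time points.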

[6] = Half life in dog; format: ADME, organism-based, Canis lupus familiaris; settings: in vivo
[7] = system: Rattus norvegicus; assay: Inhibition of FAAH in rat CFA model brain isolates assessed as residual activity using 3H-anandamide as substrate at 0.3 mg/kg, po after 4 hrs; format: functional, organism-based; design: dose 0.3 mg/kg
Method in brief: (§1)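 Rats with CFA-induced inflammatory pain dosed orally. Brain tissue and leukocytes collected 4 h post dose. Residual FAAH activity measured with 3H-anandamide as substrate. n = 4 animals/group. PK, biomarker and behavioural samples taken from the same animals.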

[8] = system: Rattus norvegicus; assay: Inhibition of FAAH in rat CFA model at 3 mg/kg, po after 3 hrs; format: functional
[9] = target: T1, Fatty-acid amide hydrolase 1 (Rattus norvegicus) (UniProt P97612); assay: Ratio of Kinact to Ki for rat FAAH activity
T1 sequence (whole entry): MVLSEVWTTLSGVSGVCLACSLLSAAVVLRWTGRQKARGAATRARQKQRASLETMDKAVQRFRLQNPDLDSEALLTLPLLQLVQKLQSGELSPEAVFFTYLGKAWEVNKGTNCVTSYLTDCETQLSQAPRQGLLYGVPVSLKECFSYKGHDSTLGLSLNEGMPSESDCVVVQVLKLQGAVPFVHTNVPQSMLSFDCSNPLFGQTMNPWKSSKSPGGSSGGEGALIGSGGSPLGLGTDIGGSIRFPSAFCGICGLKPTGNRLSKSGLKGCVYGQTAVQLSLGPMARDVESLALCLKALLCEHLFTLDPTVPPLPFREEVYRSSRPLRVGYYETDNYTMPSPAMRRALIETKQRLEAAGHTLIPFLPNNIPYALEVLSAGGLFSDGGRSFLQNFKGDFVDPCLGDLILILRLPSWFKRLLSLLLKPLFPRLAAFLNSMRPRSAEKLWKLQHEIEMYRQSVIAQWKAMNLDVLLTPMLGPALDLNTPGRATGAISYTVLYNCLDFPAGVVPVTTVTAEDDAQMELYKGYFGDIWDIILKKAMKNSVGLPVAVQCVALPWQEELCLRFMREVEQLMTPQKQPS
Method in brief: (§2)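 kinact/Ki determined against human and rat FAAH. Each value is the average of at least two independent determinations.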

[10] = target: T2, Fatty-acid amide hydrolase 1 (Homo sapiens) (UniProt O00519); assay: Inhibition of FAAH in human liver proteomes using rhodamine-tagged fluorophosphonate probe at 100 uM by competitive activity-based protein profiling method
T2 sequence (whole entry): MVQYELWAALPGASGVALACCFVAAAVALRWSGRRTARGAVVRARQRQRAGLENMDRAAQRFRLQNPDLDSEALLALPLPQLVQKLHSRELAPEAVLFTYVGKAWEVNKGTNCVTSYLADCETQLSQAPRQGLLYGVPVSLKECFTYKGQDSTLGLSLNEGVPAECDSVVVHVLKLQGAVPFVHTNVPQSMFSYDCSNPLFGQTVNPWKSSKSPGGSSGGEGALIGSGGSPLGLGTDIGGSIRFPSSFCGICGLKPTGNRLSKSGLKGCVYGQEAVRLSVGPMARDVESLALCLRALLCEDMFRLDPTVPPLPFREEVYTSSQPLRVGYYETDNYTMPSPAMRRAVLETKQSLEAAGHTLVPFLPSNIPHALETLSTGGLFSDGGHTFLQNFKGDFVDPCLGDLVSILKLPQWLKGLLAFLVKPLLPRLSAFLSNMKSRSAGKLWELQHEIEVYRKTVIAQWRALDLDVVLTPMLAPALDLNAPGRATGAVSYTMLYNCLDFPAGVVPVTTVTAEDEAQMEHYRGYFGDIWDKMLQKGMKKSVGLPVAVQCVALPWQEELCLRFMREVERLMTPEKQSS
Method in brief: (§3)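 Competitive activity-based protein profiling against >200 human serine hydrolases, FAAH included. Compound tested at 100 µM in human brain membrane and soluble liver proteomes. Residual hydrolase activity labelled with a rhodamine-tagged fluorophosphonate probe.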

[11] = target: T2, Fatty-acid amide hydrolase 1 (Homo sapiens); assay: Ratio of Kinact to Ki for human FAAH activity; method in brief: as §2
[12] = Inhibition of cytochrome P450; format: ADME
[13] = Oral bioavailability in dog; format: ADME, organism-based, Canis lupus familiaris; settings: in vivo
[14] = Genotoxicity in micronucleus
[15] = system: Rattus norvegicus; assay: Inhibition of FAAH in orally dosed rat CFA model assessed as elevation of […]anandamide concentration in brain after 4 hrs; format: functional, organism-based
[16] = target: T3, Voltage-gated inwardly rectifying potassium channel KCNH2 (Homo sapiens, UniProt Q12809); assay: Displacement of dofetilide from ERG
T3 sequence (Q12809 whole entry): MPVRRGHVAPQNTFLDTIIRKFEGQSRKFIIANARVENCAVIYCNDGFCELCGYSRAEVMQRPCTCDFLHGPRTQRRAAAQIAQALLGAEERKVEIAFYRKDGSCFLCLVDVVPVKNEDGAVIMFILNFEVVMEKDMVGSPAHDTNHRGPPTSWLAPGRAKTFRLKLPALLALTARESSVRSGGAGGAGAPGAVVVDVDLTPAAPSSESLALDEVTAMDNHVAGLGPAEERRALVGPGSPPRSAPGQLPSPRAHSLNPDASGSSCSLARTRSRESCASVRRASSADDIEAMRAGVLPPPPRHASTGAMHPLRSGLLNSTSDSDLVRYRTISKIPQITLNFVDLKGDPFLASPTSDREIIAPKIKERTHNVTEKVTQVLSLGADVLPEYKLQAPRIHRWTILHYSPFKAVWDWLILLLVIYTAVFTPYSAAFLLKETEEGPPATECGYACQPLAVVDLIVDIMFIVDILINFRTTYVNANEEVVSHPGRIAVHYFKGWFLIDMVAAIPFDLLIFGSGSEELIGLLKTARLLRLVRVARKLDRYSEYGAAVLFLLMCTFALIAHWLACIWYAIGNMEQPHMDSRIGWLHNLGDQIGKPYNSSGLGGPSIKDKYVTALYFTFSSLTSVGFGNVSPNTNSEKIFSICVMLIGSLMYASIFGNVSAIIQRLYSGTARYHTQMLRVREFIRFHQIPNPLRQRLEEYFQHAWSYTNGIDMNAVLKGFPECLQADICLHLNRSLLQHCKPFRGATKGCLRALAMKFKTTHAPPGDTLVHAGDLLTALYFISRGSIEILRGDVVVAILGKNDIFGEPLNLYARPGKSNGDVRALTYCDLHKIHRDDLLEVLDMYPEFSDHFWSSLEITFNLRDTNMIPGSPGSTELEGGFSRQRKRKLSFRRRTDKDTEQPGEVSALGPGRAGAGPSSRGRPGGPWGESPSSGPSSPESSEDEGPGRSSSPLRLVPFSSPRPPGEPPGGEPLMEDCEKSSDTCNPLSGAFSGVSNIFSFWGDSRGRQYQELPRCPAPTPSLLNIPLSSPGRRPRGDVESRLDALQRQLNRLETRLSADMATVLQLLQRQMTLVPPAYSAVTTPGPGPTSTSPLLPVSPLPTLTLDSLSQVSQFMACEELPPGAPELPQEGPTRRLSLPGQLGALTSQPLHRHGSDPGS

[17] = Plasma concentration in rat CFA model at 3 mg/kg, po after 4 hrs; format: ADME, organism-based; design: dose 3 mg/kg, route oral
Method in brief: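 CFA rats given compound orally; plasma sampled 4 h post dose. Compound levels determined by LC/MS. n = 4 animals/group.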

[18] = Clearance in dog; format: ADME, organism-based, Canis lupus familiaris; settings: in vivo
[19] = target: T2, Fatty-acid amide hydrolase 1 (Homo sapiens); assay: Inhibition of FAAH in human brain membrane using rhodamine-tagged fluorophosphonate probe at 100 uM by competitive activity-based protein profiling method; format: cell membranes; method in brief: as §3
[20] = Half life in rat CFA model at 3 mg/kg, po; format: ADME, organism-based; design: dose 3 mg/kg, route oral; settings: in vivo
[21] = system: Rattus norvegicus; assay: Inhibition of FAAH in orally dosed rat CFA model assessed as elevation of […]anandamide concentration in plasma after 4 hrs; format: functional, organism-based
[22] = system: Rattus norvegicus; assay: Inhibition of FAAH in rat CFA model leukocytes assessed as residual activity using 3H-anandamide as substrate at 0.3 mg/kg, po after 4 hrs; format: functional, organism-based; design: dose 0.3 mg/kg; method in brief: as §1
[23] = system: Salmonella typhimurium; assay: Mutagenic activity in Salmonella Typhimurium by Ames test; format: toxicity, organism-based; settings: salmonella enterica subsp. enterica serovar typhimurium
[24] = target: T3, Voltage-gated inwardly rectifying potassium channel KCNH2; assay: Inhibition of human ERG

Cc1noc(NC(=O)N2CCC3(CC2)CC(c2ccc(F)c(Cl)c2)C3)c1C
minimal effective dose [1]: 0.3 mg/kg
Vdss [2]: 3.4 L/kg
bioavailability [3]: 53%
Vd [4]: 5 L/kg
CL/F [5]: 0.51 L/h/kg
half-life [6]: 7.8 h
inhibition [7]: Active
activity call (active/not active) [8]: Active
minimal effective dose ([8]; read-out: MED): 0.3 mg/kg
Ratio [9]: 5820 M⁻¹ s⁻¹
inhibition [10]: Active
Ratio [11]: 4190 M⁻¹ s⁻¹
inhibition (INH) [12]: Not Active
bioavailability [13]: 33%
Activity [14]: Non-toxic
inhibition [15]: Dose-dependent effect
inhibition (INH) [16]: Not Active
concentration at 4 h [17]: 0.459 µM
clearance [18]: 0.666 L/h/kg
inhibition [19]: Active
half-life [20]: 7.1 h
inhibition [21]: Dose-dependent effect
inhibition [22]: Active
Activity [23]: Non-toxic
inhibition (INH) [24]: Not Active
